These results are taken from ChEMBL document CHEMBL1134786, “Novel potent inhibitors of lipid peroxidation with protective effects against reperfusion arrhythmias” (J Med Chem, 2001).

The species named for assay [1] is Rattus norvegicus. As to the kind of experiment: Inhibition of in vitro peroxidation (LP) of rat Hepatic microsomal membrane lipid. It counts as functional. The method, boiled down: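 Rat liver microsomal membranes were subjected to lipid peroxidation induced by ferrous ions and ascorbate. Values are mean ± SEM, n = 3.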
The species entered for assay [2] is Rattus norvegicus. Nature of the assay: Evaluated for the interaction with 0.2 mM of the stable free radical DPPH. It counts as functional. Summed up:
(§1)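 Compounds were reacted with the stable free radical DPPH at 0.2 mM. The IC50 (mM) is the concentration that reacts with half of the radical.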
(The DPPH test is a chemical assay of radical scavenging.)

The species named for assay [3] is Rattus norvegicus. Nature of the assay: Effect on in vitro accumulation of MDA content in heart, at conc of 5 uM. It counts as functional.
The species entered for assay [4] is Rattus norvegicus. As to the kind of experiment: Effect on in vitro myocardial electrical activity (arrhythmia score) at 5 uM. It is filed as functional, Myocardium.
The species named for assay [5] is Rattus norvegicus. Nature of the assay: The compound was evaluated for the interaction with 0.2 mM of the stable free radical DPPH. It is filed as functional. Summed up: as §1
Assay [6] is filed under the species Rattus norvegicus. As to the kind of experiment: Effect of compound on in vitro accumulation of MDA content in heart at concentration of 5 uM. It counts as functional.

The IC50 is the concentration needed to halve the response being measured. A higher IC50 goes with a need for much substance. In the case of `Cc1c(C)c2c(c(C)c1O)CCC(C)(C(=O)Nc1ccc3c(c1)Cc1cc(NC(=O)CCCCC4CCSS4)ccc1-3)O2` (stereo not given), the IC50 was 2.58 µM in assay [1] and 20 µM in assay [2].
`O=C(O)CCCCC1CCSS1` (stereo not drawn) [LIPOIC ACID, ALPHA]: the half-inhibitory concentration (IC50) is > 1000 µM in assay [1] and > 400 µM in assay [2]. In assay [3], the MDA content was 1.03 µM (g of tissue)-1. Also, the Arrhythmia score in assay [4] came to 6.3.
As for `Cc1c(C)c2c(c(C)c1O)CCC(C)(C(=O)O)O2` (stereo not given) [TROLOX], the figures for the half-maximal inhibitory concentration (IC50) in assay [1] and in assay [5] were 24.8 µM and 45 µM, respectively. For the same compound, the Arrhythmia score in assay [4] is 3.15. Further, in assay [6], the MDA content is 1.07 uM (g of tissue)-1.
